Active and inactive are the calls of the source. The calls are words filed in the database; no cut-off is given here.
Key:
[1] = tested on: Heart; experiment: Coronaroconstriction in Wistar rat heart Langendorff preparations at 1 uM; type: functional, tissue-based
[2] = tested on: Rattus norvegicus; experiment: Toxicity in Wistar rat assessed as death at 20 mg/kg, ip after 1 hr; type: functional, organism-based; parameters: dose 20 mg/kg
[3] = tested on: Aorta; experiment: Vasodilation activity assessed as inhibition of KCl-induced contraction in Wistar rat aorta at 50 uM; type: functional
Outline: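 Rat aortic rings were contracted with 90 mM KCl with and without a maximal concentration of compound. Inhibition was calculated as 100 × (C − AC)/C, where C and AC are the contractile effects in milligrams with KCl alone and with compound.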

[4] = Vasoconstriction effect in Wistar rat caudal artery relative to KCl; type: functional, tissue-based
Outline: (§1)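 Endothelium-denuded rat caudal artery rings; denudation was confirmed by absence of carbamylcholine-induced relaxation. Cumulative concentration–response curves were run over 0.1–50 µM. Contractions were expressed as a percentage of the 90 mM KCl-induced contraction. Values are mean of at least 4 rings.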

[5] = Vasoconstriction effect in Wistar rat caudal artery; type: functional, tissue-based; outline: as §1
[6] = tested on: Rattus norvegicus; experiment: Toxicity in Wistar rat assessed as death at 40 mg/kg, ip after 1 hr; type: functional, organism-based; parameters: dose 40 mg/kg
Outline: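 Four male Wistar rats (150–250 g) per compound. Drug was dissolved in DMSO at 40 mg/kg and injected intraperitoneally. Animals were kept in a quiet room and watched every 15 min for early signs of toxicity. Four rats given solvent alone served as controls.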

[7] = tested on: Liver; experiment: Stimulation of mitochondrial permeability transition measured by Ca2+ retention capacity of Wistar Albino rat liver mitochondria at 50 uM; type: functional
Outline: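 Liver mitochondria from Albino Wistar rats, isolated by differential centrifugation and suspended in Tris/HCl pH 7.4 with 0.25 M sucrose and 0.1 mM EGTA. Only preparations with RCR ≥ 3.0 (Clark electrode, succinate, 25 °C) were used. MPT was induced by Ca2+ at 25 °C in medium of 200 mM sucrose, 10 mM Tris–MOPS, 10 µM EGTA–Tris, 1 mM Pi, 0.5 µg/mL oligomycin, 5 mM succinate, 2 µM rotenone, pH 7.4.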

[8] = tested on: Liver; experiment: Stimulation of mitochondrial permeability transition measured by Ca2+ retention capacity of mouse liver mitochondria; type: functional

EC50 [5] [µM]	Structure (SMILES)	Activity [1]	Activity [2]	inhibition at 50 µM [3] [%]	Activity [4] [%]	other results
	O=C1NC(=O)C2C3OC(C=C3C(O)(c3ccccc3)c3ccccn3)C12 (stereo not given)	inactive				
	OC(C1=CC2CCC1/C2=C(\c1ccccc1)c1ccccn1)(c1ccccc1)c1ccccn1 (mixture of isomers)	inactive	Not toxic	60		
	CC(O)(c1ccccc1)c1ccccn1 (stereo not given)	inactive				
4.2	O=C1NC(=O)[C@H]2C3C(C(O)(c4ccccc4)c4ccccn4)=CC(C3=C(c3ccccc3)c3ccccc3)[C@@H]12 (stereo not given in full)	Active		42	185	Activity [6]: Toxic
7.8	O=C1NC(=O)C2C3C=CC(C3=C(c3ccccc3)c3ccccn3)C12 (stereo not given)	inactive	Not toxic		193	Activity [7]: Active
	O=C1NC(=O)[C@H]2C3CC(C=C3C(O)(c3ccccc3)c3ccccn3)[C@@H]12 (stereo not given in full)	inactive				
	O=C1NC(=O)[C@H]2C3C=C(C(O)(c4ccccc4)c4ccccn4)C(C3)[C@@H]12 (stereo not given in full)	inactive				
	O=C1NC(=O)[C@H]2C3C=CC(C3)[C@@H]12	inactive				
1	O=C1NC(=O)C2C3C(C(O)(c4ccccc4)c4ccccn4)=CC(/C3=C(/c3ccccc3)c3ccccn3)C12 (stereo not given)	Active	Toxic	64	209	
	OC(C1=CC2CCC1C2)(c1ccccc1)c1ccccn1 (mixture of isomers)	inactive	Not toxic	69		
	O=C1NC(=O)[C@H]2C3C=C(C(O)(c4ccccc4)c4ccccn4)C(C3=C(c3ccccc3)c3ccccc3)[C@@H]12 (stereo not given in full)	inactive		31		
	O=C1CCC(=O)N1	inactive				
11	C=C(c1ccccc1)c1ccccn1	inactive	Not toxic		185	Activity [8]: inactive; Activity [7]: Active
